Here are results for 15 molecules from ChEMBL document CHEMBL3745667, “Identification of Noncompetitive Inhibitors of Cytosolic 5'-Nucleotidase II Using a Fragment-Based Approach” (J Med Chem, 2015).

pIC50, pKi: −log10 of the molar value.

In experiment [1] the target is T1, Cytosolic purine 5'-nucleotidase (Homo sapiens, UniProt P49902). In words: Inhibition of recombinant N-terminal truncated human cytosolic 5'-nucleotidase-2 assessed as inhibition of inosine 5'-monophosphate hydrolysis at 1 mM by rapid green malachite assay. The method, boiled down: (§1)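 Purified recombinant N-terminally truncated cN-II expressed in E. coli, with IMP as substrate. Released phosphate was read by green malachite colorimetry. Inhibitor was tested at a single level, 0.2 mM or 1 mM. Compounds that are not water-soluble were added in DMSO, not exceeding 2% final.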
T1 sequence (P49902 whole entry, the tested form may be a part): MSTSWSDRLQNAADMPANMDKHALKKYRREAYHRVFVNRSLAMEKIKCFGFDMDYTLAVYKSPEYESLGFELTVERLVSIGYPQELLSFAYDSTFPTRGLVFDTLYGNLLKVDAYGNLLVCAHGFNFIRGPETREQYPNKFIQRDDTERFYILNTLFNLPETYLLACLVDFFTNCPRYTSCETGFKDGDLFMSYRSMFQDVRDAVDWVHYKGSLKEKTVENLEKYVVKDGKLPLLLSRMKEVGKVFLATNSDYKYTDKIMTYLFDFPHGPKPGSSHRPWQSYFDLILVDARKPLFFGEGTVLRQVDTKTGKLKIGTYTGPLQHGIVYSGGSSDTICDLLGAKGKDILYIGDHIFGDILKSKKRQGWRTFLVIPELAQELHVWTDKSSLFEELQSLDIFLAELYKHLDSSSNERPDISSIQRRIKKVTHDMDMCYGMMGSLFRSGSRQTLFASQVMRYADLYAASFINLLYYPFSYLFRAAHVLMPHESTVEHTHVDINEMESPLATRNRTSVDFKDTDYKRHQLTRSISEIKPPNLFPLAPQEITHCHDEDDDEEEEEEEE

Experiment [2] relates to RL. In words: Antiproliferative activity against human RL cells after 72 hrs by MTT assay. In kind it is functional, cell-based. In a few lines:
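MTT assay on RL human follicular lymphoma cells treated with a range of compound concentrations for 72 h. IC50 calculated with CompuSyn and given as the mean ± SEM of at least three independent experiments.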

The target of experiment [3] is T1, Cytosolic purine 5'-nucleotidase. In words: Inhibition of recombinant N-terminal truncated human cytosolic 5'-nucleotidase-2 assessed as inhibition of inosine 5'-monophosphate hydrolysis at 0.2 mM by rapid green malachite assay. The method, boiled down:
as §1

Experiment [4] relates to RL. In words: Antiproliferative activity against human RL cells after 72 hrs by MTT assay in presence of fludarabine. Format: functional, cell-based.
In experiment [5] the target is T1, Cytosolic purine 5'-nucleotidase. In words: Inhibition of recombinant N-terminal truncated human cytosolic 5'-nucleotidase-2 assessed as inhibition of inosine 5'-monophosphate hydrolysis by steady state kinetics with HPLC quantification.
The test system of experiment [6] is RL. In words: Antiproliferative activity against human RL cells after 72 hrs by MTT assay in presence of clofarabine. In kind it is functional, cell-based.
For experiment [7], the system named is RL. In words: Antiproliferative activity against human RL cells after 72 hrs by MTT assay in presence of cladribine. In kind it is functional, cell-based.

Take `Nc1nc(Cl)c2nc[nH]c2n1`: the inhibition in experiment [1] was 23%.

With `O=C(Nc1ncnc2nc[nH]c12)c1ccccc1`, the inhibition in experiment [1] was determined as 28%.

Take `c1ccc(N2CCNCC2)nc1`: the inhibition in experiment [1] was determined as 0.5%.

Regarding `Oc1ccc(-c2ccc(O)cc2)cc1`, the inhibition in experiment [1] is 8%.

`O=C1c2ccc(S(=O)(=O)O)cc2C(=O)c2ccc(S(=O)(=O)O)cc21` had a pIC50 with RL [2] of 2.98. The inhibition in experiment [3] is 20%. Further, the figures for the CI95 in the experiment on RL [4], in the experiment with RL [6] and with RL [7] were 4.2, 0.24 and 0.4, respectively. Moreover, the negative logarithm of the Ki (pKi) in experiment [5] was 2.70.

Consider `Oc1ccccc1-c1ccccc1`, for which the inhibition in experiment [1] was 19%.

As to `Nc1cccc2cnccc12`, the inhibition in experiment [1] amounted to 30%.

On to `Nc1[nH]cnc2ncnc1-2`, for which, in experiment [1], the inhibition turned out to be 19%.

As to `OC(c1ccccc1)c1ccccc1`, the inhibition in experiment [1] was 2%.

In the case of `c1ccc(CNc2ncnc3[nH]cnc23)cc1`, in experiment [1], the inhibition stood at 20%.

Take `Nc1ccc(-c2ccc(N)c(O)c2)cc1O`: the inhibition in experiment [1] is 23%.

In the case of `c1ccc(-c2c[nH]cn2)cc1`, the inhibition in experiment [1] was 36%.

In the case of `Oc1ccc2ccc(O)cc2c1`, in experiment [1], the inhibition stood at 40%.

With `Nc1ccccc1-c1ccccc1`, the inhibition in experiment [1] was found to be 36%.

On to `OCc1nc2ccccc2[nH]1`, for which, in experiment [1], the inhibition was 11%.
